Test results reported in ChEMBL document CHEMBL1126079, “Synthesis, configuration, and calcium modulatory properties of enantiomerically pure 5-oxo-1,4,5,6,7,8-hexahydroquinoline-3-carboxylates” (J Med Chem, 1992).

Assays:
[1] = organism: Cavia porcellus; assay: Intrinsic activity is the inhibition of contraction of guinea pig aorta strips value in comparison with nifedipine.; assay type: functional
How it was run: (§1)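 Tissue sat in carbogen-perfused Tyrode solution at 37 °C under a 2 g preload, with isometric recording. KCl (67 mmol/L bath concentration) was added after each substance to test for antagonism, with washing back to the initial state between substances. EC50 and intrinsic activity were derived as in the paper's earlier section 1c.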

[2] = organism: Cavia porcellus; assay: Maximum inhibition of KCl-stimulated contraction of aortic strips of guinea pig; assay type: functional, Aorta
How it was run: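 Aortic strips were held in carbogen-perfused Tyrode solution at 37 °C under 2 g preload, and isometric contractions were recorded after amplification. Contractions were induced with KCl at 67 mmol/L bath concentration to test for antagonism. Between substances the preparation was washed back to its initial state before KCl was given again.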

[3] = organism: Cavia porcellus; assay: Effect on KCl-stimulated contraction of aortic strips of guinea pig; assay type: functional, Aorta; how it was run: as §1
[4] = organism: Cavia porcellus; assay: (§2) Maximum inhibition of BaCl2-stimulated contraction of ileum of guinea pig; assay type: functional
How it was run: (§3)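 Each test substance was given as a single dose to the ileum preparation. BaCl2 contraction was elicited after a 10-min exposure. Between substances the tissue was washed until the initial state returned, then BaCl2 contraction was induced again.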

[5] = organism: Cavia porcellus; assay: Effect on BaCl2-stimulated contraction of ileum of guinea pig; assay type: functional; how it was run: as §3
[6] = organism: Cavia porcellus; assay: Intrinsic activity is the inhibition of contraction of guinea pig ileum value in comparison with nifedipine.; assay type: functional; how it was run: as §3
[7] = organism: Cavia porcellus; assay: Intrinsic activity value in comparison with nifedipine.; assay type: functional
[8] = organism: Cavia porcellus; assay: as §2; assay type: functional; remark: listed apart in the source
How it was run: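 Guinea-pig ileum, single-dose technique: each test substance was added and left for 10 min before BaCl2 contractions were induced. Between substances the preparation was washed until the initial state returned, then BaCl2 contraction was induced again.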

Row | EC50 [3] | EC50 [5] | Compound | IA [1] | Max effect [2] | Max effect [4] | IA [6] | Inhibition [2] | IA [7] | Inhibition [8]
1 | 7.1e-06 M l-1 | – | CO[C@H](COC(=O)C1=C(C)NC2=C(C(=O)CCC2)[C@@H]1c1ccc2c(c1)OCO2)c1ccccc1 | 1 | 70% | – | – | – | – | –
2 | 4e-05 M l-1 | – | CO[C@@H](COC(=O)C1=C(C)NC2=C(C(=O)CCC2)[C@H]1c1ccc2c(c1)OCO2)c1ccccc1 | 0.6 | 42% | – | – | – | – | –
3 | 2e-06 M l-1 | 5e-05 M l-1 | CO/C(O)=C1\C(C)=NC2=C(C(=O)CCC2)C1c1ccc2c(c1)OCO2 (racemic) | 1 | 73% | 76% | 0.8 | – | – | –
4 | – | 25 µM | COC(=O)C1=C(C)NC2=C(C(=O)CCC2)[C@@H]1c1ccc2c(c1)OCO2 (stereo in doubt; 9a) | 0.54 | 38% | 42% | 0.44 | – | – | –
5 | – | 22 µM | COC(=O)C1=C(C)NC2=C(C(=O)CCC2)[C@@H]1c1ccc2c(c1)OCO2 (stereo in doubt; 9b) | 1.2 | 84% | 89% | 0.94 | – | – | –

Row | Compound | EC50 [3] | EC50 [5] | IA [1] | Max effect [2] | Max effect [4] | IA [6] | Inhibition [2] | IA [7] | Inhibition [8]
6 | COC(=O)C1=C(C)NC(C)=C(C(=O)OC)C1c1ccccc1[N+](=O)[O-] [NIFEDIPINE] | 8.9e-09 M l-1 | 2e-08 M l-1 | – | – | – | – | 70% | 1 | 95%
